ChEMBL document CHEMBL3871279, “Bioactive Formylated Flavonoids from Eugenia rigida: Isolation, Synthesis, and X-ray Crystallography” (J Nat Prod, 2016)
Values after ≈ are worked out from the molar mass of the structure shown. Values joined by “and” are separate entries in the source; they are usually repeats but may differ in a detail not shown here. Identical values can stand only once.

Columns and labels:
[1] = Cytotoxicity against human BT549 cells assessed as reduction in cell viability after 48 hrs by neutral red dye-based assay; format: functional; settings: BT-549, 48 h
In short: (§1)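 Cell lines from ATCC, seeded at 25 000 cells/well and incubated 24 h. Samples added at several concentrations, then 48 h further incubation. Viability read by modified Neutral Red uptake. IC50 taken from dose–response curves of percent decrease in viability against concentration. Doxorubicin positive control, DMSO vehicle control.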

[2] = Cytotoxicity against pig LLC-PK1 cells assessed as reduction in cell viability after 48 hrs by neutral red dye-based assay; format: toxicity; settings: pig (Sus scrofa); in short: as §1
[3] = Cytotoxicity against African green monkey Vero cells assessed as reduction in cell viability after 48 hrs by neutral red dye-based assay; format: toxicity; settings: African green monkey (Chlorocebus sabaeus); in short: as §1
[4] = Cytotoxicity against human KB cells assessed as reduction in cell viability after 48 hrs by neutral red dye-based assay; format: functional; in short: as §1
[5] = Cytotoxicity against human SK-MEL cells assessed as reduction in cell viability after 48 hrs by neutral red dye-based assay; format: functional; in short: as §1
[6] = Cytotoxicity against human HeLa cells assessed as reduction in cell viability after 48 hrs by neutral red dye-based assay; format: functional; in short: as §1
Nakaseomyces glabratus [7] = test: Antimicrobial activity against Candida glabrata ATCC 90030 after 46 to 50 hrs by broth microdilution method; format: functional
In short: (§2)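 Modified CLSI broth microdilution. Samples serially diluted in 20% DMSO–saline and plated in duplicate. Inocula set by correcting OD630 of suspensions in incubation broth to final target inocula. Amphotericin B drug control. Plates read before and after incubation at 530 nm, or at 544ex/590em for A. fumigatus. IC50 is the concentration giving 50% growth relative to controls. MIC is the lowest concentration allowing no growth.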

[8] = Cytotoxicity against human SKOV3 cells assessed as reduction in cell viability after 48 hrs by neutral red dye-based assay; format: functional; settings: SK-OV-3, 48 h; in short: as §1
Cryptococcus neoformans [9] = test: Fungicidal activity against Cryptococcus neoformans ATCC 90113 after 70 to 74 hrs by broth microdilution method; format: functional
In short: (§3)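 Fungicidal end point from the broth microdilution plates (20% DMSO–saline serial dilutions, duplicate wells, OD630-corrected inocula, amphotericin B control). 5 μL from each clear well transferred to agar and incubated. MFC is the lowest test concentration allowing no growth on agar.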

Aspergillus fumigatus [10] = test: Fungicidal activity against Aspergillus fumigatus ATCC 204305 after 46 to 50 hrs by broth microdilution method; format: functional; in short: as §3
Aspergillus fumigatus [11] = test: Antimicrobial activity against Aspergillus fumigatus ATCC 204305 after 46 to 50 hrs by broth microdilution method; format: functional; in short: as §2
Nakaseomyces glabratus [12] = test: Fungicidal activity against Candida glabrata ATCC 90030 after 46 to 50 hrs by broth microdilution method; format: functional; in short: as §3
Candida albicans [13] = test: Fungicidal activity against Candida albicans ATCC 90028 after 46 to 50 hrs by broth microdilution method; format: functional; in short: as §3
Pichia kudriavzevii [14] = test: Antimicrobial activity against Candida krusei ATCC 6258 after 46 to 50 hrs by broth microdilution method; format: functional; in short: as §2
Cryptococcus neoformans [15] = test: Antimicrobial activity against Cryptococcus neoformans ATCC 90113 after 70 to 74 hrs by broth microdilution method; format: functional; in short: as §2
Pichia kudriavzevii [16] = test: Fungicidal activity against Candida krusei ATCC 6258 after 46 to 50 hrs by broth microdilution method; format: functional; in short: as §3
Candida albicans [17] = test: Antimicrobial activity against Candida albicans ATCC 90028 after 46 to 50 hrs by broth microdilution method; format: functional; in short: as §2
Staphylococcus aureus [18] = test: Antimicrobial activity against methicillin-resistant Staphylococcus aureus ATCC 33591 by broth microdilution method; format: functional
Staphylococcus aureus [19] = test: Antimicrobial activity against Staphylococcus aureus ATCC 29213 by broth microdilution method; format: functional
Staphylococcus aureus [20] = test: microbe, parasite or virus in culture; settings: ATCC 33591
Staphylococcus aureus [21] = test: microbe, parasite or virus in culture; settings: ATCC 29213
[22] = Nakaseomyces glabratus, ATCC 90030

Structure (SMILES) | IC50 (Nakaseomyces glabratus [7]; [22]) [µM] | IC50 (Pichia kudriavzevii [14]) [µM] | IC50 (Cryptococcus neoformans [15]) [µM] | MIC (Cryptococcus neoformans [15]) [µM] | MIC (Nakaseomyces glabratus [7]; [22]) [µM] | IC50 [1] [µM] | IC50 at 48 h [2] [µM] | IC50 at 48 h [3] [µM] | IC50 [4] [µM] | IC50 [5] [µM] | IC50 [6] [µM] | IC50 [8] [µM] | MFC (Cryptococcus neoformans [9]) [µM] | MFC (Nakaseomyces glabratus [12]) [µM] | other results
O=Cc1c(O)cc2oc(-c3ccccc3)cc(=O)c2c1O | 10.8 |  |  |  |  | > 10 | > 10 | > 10 | > 10 | > 10 | > 10 | > 10 |  |  | 
C[C@@H]1[C@H](O)[C@@H](C)/C=C/C=C/C=C/C=C/C=C/C=C/C=C/[C@H](O[C@@H]2O[C@H](C)[C@@H](O)[C@H](N)[C@@H]2O)C[C@@H]2O[C@](O)(C[C@@H](O)C[C@@H](O)[C@H](O)CC[C@@H](O)C[C@@H](O)CC(=O)O[C@H]1C)C[C@H](O)[C@H]2C(=O)O [AMPHOTERICIN B] | 0.2 | 0.6 | 0.2 | 0.3 (≈ 0.277 µg/mL) | 0.7 (≈ 0.647 µg/mL) |  |  |  |  |  |  |  | 0.3 (≈ 0.277 µg/mL) | 0.7 (≈ 0.647 µg/mL) | MFC (Aspergillus fumigatus [10]): 5.4 µM (≈ 4.99 µg/mL); IC50 (Aspergillus fumigatus [11]): 1.4 µM; MIC (Aspergillus fumigatus [11]): 2.7 µM (≈ 2.5 µg/mL); MFC (Candida albicans [13]): 0.7 µM (≈ 0.647 µg/mL); MIC (Pichia kudriavzevii [14]): 1.3 µM (≈ 1.2 µg/mL); MFC (Pichia kudriavzevii [16]): 1.4 µM (≈ 1.29 µg/mL)
O=Cc1c(O)cc(O)c(C(=O)/C=C/c2ccccc2)c1O |  | 34.1 | 24.5 | 70.4 (≈ 20 µg/mL) |  | > 10 | > 10 | > 10 | > 10 | > 10 | > 10 | > 10 | 70.4 (≈ 20 µg/mL) | 70.4 (≈ 20 µg/mL) | IC50 (Candida albicans [17]): 68.9 µM; IC50 (Nakaseomyces glabratus [7]): 10 µM and 35.2 µM
O=Cc1c(O)cc(O)c(C(=O)CCc2ccccc2)c1O | 11.3 |  | 10.5 | 17.4 (≈ 4.98 µg/mL) | 69.9 (≈ 20 µg/mL) | > 10 | > 10 | > 10 | > 10 | > 10 | > 10 | > 10 | 17.4 (≈ 4.98 µg/mL) |  | IC50 (Staphylococcus aureus [18]): 36.6 µM; IC50 (Staphylococcus aureus [19]): 17.4 µM
COc1cccc2c1C(=O)c1c(O)c3c(c(O)c1C2=O)C[C@@](O)(C(=O)CO)C[C@@H]3O[C@H]1C[C@H](N)[C@H](O)[C@H](C)O1 [DOXORUBICIN] |  |  |  |  |  | 3.6 | 17 | > 10 | 3.8 | 1.5 | 4 | 2.6 |  |  | 
O=C(O)c1cn(C2CC2)c2cc(N3CCNCC3)c(F)cc2c1=O [CIPROFLOXACIN] |  |  |  |  |  |  |  |  |  |  |  |  |  |  | IC50 (Staphylococcus aureus [18]): 0.2 µM; MBC (Staphylococcus aureus [20]): 3 µM (≈ 0.994 µg/mL); MBC (Staphylococcus aureus [21]): 1.5 µM (≈ 0.497 µg/mL)

Second part, led by results:

IC50 (Nakaseomyces glabratus [7]; [22]) [µM] | IC50 (Pichia kudriavzevii [14]) [µM] | IC50 (Cryptococcus neoformans [15]) [µM] | MIC (Cryptococcus neoformans [15]) [µM] | MIC (Nakaseomyces glabratus [7]; [22]) [µM] | Structure (SMILES) | IC50 [1] [µM] | IC50 at 48 h [2] [µM] | IC50 at 48 h [3] [µM] | IC50 [4] [µM] | IC50 [5] [µM] | IC50 [6] [µM] | IC50 [8] [µM] | MFC (Cryptococcus neoformans [9]) [µM] | MFC (Nakaseomyces glabratus [12]) [µM] | other results
6.7 | 33.2 | 63.2 | 70.4 (≈ 20 µg/mL) | 35.2 (≈ 10 µg/mL) | O=Cc1c(O)cc2c(c1O)C(=O)C[C@@H](c1ccccc1)O2 | > 10 | > 10 | > 10 | > 10 | > 10 | > 10 | > 10 |  | 70.4 (≈ 20 µg/mL) | 
42.9 | 65.5 | 28.8 | 78.1 (≈ 20 µg/mL) |  | O=C1CC(c2ccccc2)Oc2cc(O)cc(O)c21 (racemic) | > 10 | > 10 | > 10 | > 10 | > 10 | > 10 | > 10 |  |  | 
12.6 |  | 61.5 |  | 70.4 (≈ 20 µg/mL) | O=Cc1c(O)cc2c(c1O)C(=O)C[C@H](c1ccccc1)O2 | > 10 | > 10 | > 10 | > 10 | > 10 | > 10 | > 10 |  | 70.4 (≈ 20 µg/mL) | 
7.2 | 41.2 | 19.3 |  | 35.2 (≈ 10 µg/mL) | O=Cc1c(O)cc(O)c2c1O[C@@H](c1ccccc1)CC2=O | > 10 | > 10 | > 10 | > 10 | > 10 | > 10 | > 10 |  | 70.4 (≈ 20 µg/mL) | 
7.4 | 29.9 | 44.4 | 70.4 (≈ 20 µg/mL) | 35.2 (≈ 10 µg/mL) | O=Cc1c(O)cc(O)c2c1O[C@H](c1ccccc1)CC2=O | > 10 | > 10 | > 10 | > 10 | > 10 | > 10 | > 10 | 70.4 (≈ 20 µg/mL) |  | 
